Data: publication PMC11842817 (Nature Communications, 2025)
Where “and” joins values, the source holds several entries; their conditions need not be identical. Equal values may be shown once. Entries after “also recorded” stand apart in the source; their conditions may differ.

Columns and labels:
[1] = test system: GcoA mutants (GcoAEE, GcoAQT, GcoAET); test: UV-Vis substrate binding analysis of I-helix mutants; parameters: species or system Amycolatopsis thermoflava
[2] = test system: GcoA mutants (GcoAEE, GcoAQT, GcoAET); test: In vitro H2O2-driven O-demethylation by I-helix mutants, HPLC; format: biochemical, Amycolatopsis thermoflava; conditions: mutation of Gln248 and/or Glu249, 20 mM H2O2
Outline: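 GcoA mutants carried N-terminal His6-TEV tags, were expressed in E. coli BL21(DE3) and purified by Ni affinity. Reactions used 1 µM enzyme in 50 mM Tris pH 7.5 with 0.5–2 mM test compound, preincubated 2 min at 30 °C. Started with 20 mM H2O2 and run 60 min at 30 °C, then catalase-quenched; triplicate. Products quantified by C18 HPLC at 254 nm against calibration curves.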

[3] = test system: GcoA mutants (GcoAEE, GcoAQT, GcoAET) with GcoB; test: In vitro NADH/O2-driven; format: biochemical, Amycolatopsis thermoflava
Outline: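 GcoA mutants at 0.5 µM with 1 µM GcoB and 100 µg/mL catalase in oxygenated 50 mM Tris pH 7.5 at 30 °C. About 320 µM NADH added first to record background oxidation. Started with 1 mM test compound; A340 followed for about 10 min, then left about 1 h at room temperature. No-P450 controls included. Products analysed by C18 HPLC at 254 nm.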

SyoA [4] = biological target: T1, SyoA (Amycolatopsis thermoflava, UniProt A0AAX7FLX8); test: In vitro H2O2-driven; format: biochemical, Amycolatopsis thermoflava N1165; conditions: 1 µM SyoA; for concentration of demethylated aromatic product (individual replicates): 10 mM H2O2, 0.5 mM syringol; for concentration of demethylated aromatic product (individual replicates) / concentration of demethylated aromatic product (mean of 3 replicates): 0.5 mM syringaldehyde or 2 mM 4-methylsyringol, 30 °C, 60 min; for total turnover number (TTN): 10 mM H2O2, 60 min; for concentration of demethylated aromatic product (mean of 3 replicates): 50 mM Tris pH 7.5, 10 mM H2O2, 0.5 mM syringol
T1 sequence (A0AAX7FLX8 1-412): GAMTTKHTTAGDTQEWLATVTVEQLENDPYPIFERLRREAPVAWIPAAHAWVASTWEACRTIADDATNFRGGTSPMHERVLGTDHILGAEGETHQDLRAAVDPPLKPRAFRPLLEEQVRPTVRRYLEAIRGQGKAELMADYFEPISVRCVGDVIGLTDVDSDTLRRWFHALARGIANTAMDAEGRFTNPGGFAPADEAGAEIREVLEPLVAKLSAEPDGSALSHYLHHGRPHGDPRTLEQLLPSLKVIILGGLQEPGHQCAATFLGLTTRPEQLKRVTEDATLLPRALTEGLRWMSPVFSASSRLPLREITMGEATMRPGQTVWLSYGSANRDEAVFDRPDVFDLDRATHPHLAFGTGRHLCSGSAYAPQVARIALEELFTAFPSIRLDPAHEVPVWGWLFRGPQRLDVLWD
Outline: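 SyoA expressed in E. coli BL21(DE3) and purified by Ni affinity then anion exchange. Enzyme at 1 µM in 50 mM Tris pH 7.5 with 0.5–2 mM test compound (from DMSO stock), preincubated 2 min at 30 °C. Started with 10 mM H2O2 and run 60 min at 30 °C, then quenched with catalase; triplicate. Products quantified by C18 HPLC (20–95% MeCN/0.1% TFA, 254 nm) against internal-standard calibration (20–500 µM), or by GC-MS after ethyl acetate extraction.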

SyoA [5] = biological target: T1, SyoA; test: Substrate binding affinity; parameters: species or system Amycolatopsis thermoflava N1165; conditions: 50 mM potassium phosphate pH 7.4, n = 3, hyperbolic fit
Outline: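 SyoA at about 2–8 µM in 50 mM potassium phosphate pH 7.4 titrated with test compound from 1, 10 or 100 mM DMSO stocks (at most 10 µL per stock). Difference spectra recorded from 300–600 nm until no further shift. Peak-to-trough ΔA taken at 390−419, 500−419 or 500−570 nm depending on ligand, then fitted to a hyperbolic equation for KD; triplicate titrations.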

SyoA/SyoB = test: In vitro NADH/O2-driven; format: biochemical, Amycolatopsis thermoflava N1165; conditions: ~320 μM NADH; for O-demethylation by reconstituted SyoA/SyoB monooxygenase system: 1 μM SyoA, 1 μM SyoB, 1 mM substrate, 30 °C
Outline: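 Reconstituted system of 1 µM SyoA, 1 µM His-tagged SyoB and 100 µg/mL catalase in oxygenated 50 mM Tris pH 7.5 at 30 °C. Background NADH (about 320 µM) oxidation recorded first. Started with 1 mM test compound from DMSO stock; A340 (ε 6.22 mM−1 cm−1) monitored about 10 min, then about 1 h at room temperature for full NADH use. No-P450 controls included. Products analysed by HPLC.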

[6] = test system: SyoA mutants (SyoAEE, SyoAQT, SyoAET); test: In vitro H2O2-driven O-demethylation by I-helix mutants, HPLC; format: biochemical, Amycolatopsis thermoflava N1165; conditions: mutation of Gln252 and/or Glu253
Outline: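 SyoA I-helix mutants expressed in E. coli BL21(DE3) and purified by Ni affinity only. Enzyme at 1 µM in 50 mM Tris pH 7.5 with 0.5–2 mM test compound, preincubated 2 min at 30 °C. Started with 10 mM H2O2 and run 60 min at 30 °C, then catalase-quenched; triplicate. Products quantified by C18 HPLC at 254 nm with internal standard and product calibration curves.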

[7] = test system: SyoA mutants (SyoAEE, SyoAQT, SyoAET); test: UV-Vis substrate binding analysis of I-helix mutants; parameters: species or system Amycolatopsis thermoflava N1165
SyoA [8] = biological target: T1, SyoA; test: UV-Vis spin-state shift / substrate binding analysis; parameters: species or system Amycolatopsis thermoflava N1165; conditions: ligand titrated until Soret band stopped shifting
Outline: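 SyoA at about 3 µM in 50 mM Tris pH 7.5 received test compound in 1 µL aliquots from 100 mM DMSO stock. Spectra recorded from 600–250 nm until no further shift. Spin-state change read from the Soret band (417 nm) or the Q-bands (568 and 535 nm).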

SMILES	concentration of demethylated aromatic product (individual replicates) (SyoA [4])	Kd (SyoA [5]) [µM]	total turnover number (TTN) (SyoA [4])	concentration of demethylated aromatic product (mean of 3 replicates) (SyoA [4]) [µM]	O-demethylation by reconstituted SyoA/SyoB monooxygenase system (SyoA/SyoB)	also measured
COc1ccccc1O [guaiacol]						substrate binding to mutants (UV-Vis) [1]: not drastically impacted by the mutations; hydrogen peroxide driven O-demethylation by mutants compared to wild type [2]: loss of peroxygenase activity; monooxygenase activity compared to wild type ([3]; GcoAEE): significant reduction in the monooxygenase activity; monooxygenase activity compared to wild type ([3]; GcoAET): significant reduction in the monooxygenase activity; monooxygenase activity compared to wild type ([3]; GcoAQT): complete loss in activity
COc1cc(C)cc(O)c1O [2a, 3-methoxy-5-methylbenzene-1,2-diol]	802 µM and 822 µM and 762 µM					
COc1cc(C=O)cc(O)c1O [3a, 5-hydroxyvanillin]	332 µM and 314 µM and 279 µM					
COc1cccc(O)c1O [1b, 3-methoxycatechol]	155 µM and 125 µM and 146 µM					
COc1cc(C=O)cc(OC)c1O [syringaldehyde]		341 ± 25	308	308 ± 27	did not O-demethylate; also recorded: no O-demethylation	
COc1cccc(OC)c1O [syringol]		16 ± 1	142	142 ± 15	did not O-demethylate; also recorded: no O-demethylation	hydrogen peroxide driven O-demethylation by mutants compared to wild type [6]: loss of peroxygenase activity; substrate consumed (SyoA [4]; over 60 min, 10 mM H2O2): ~ 65%; NADH consumption in reaction containing SyoA, SyoB and substrate (SyoA/SyoB; monitored at 340 nm): NADH was consumed; substrate binding to mutants (UV-Vis) [7]: not drastically impacted by the mutations; shift to the HS (high-spin) form using the Soret band (SyoA [8]): ~ 70%
